Source: PubChem (several laboratories)
This is a sample that favours compounds with a hit; in the whole collection about 2.2% have one here.
FXIIa inh 1536 = human FXIIa protease inhibitors, primary screen, biochemical, 1536-well; purified FXIIa, Boc-QGR-AMC fluorogenic substrate, 2 h; 0.3% of 220,000 active; inhibition, % at 5 µM; in the data active means inhibition above about 40%;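 further: 0% = enzyme with no compound and 100% = blank without enzyme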
FXIa inh 1536 = human FXIa protease inhibitors, primary screen, biochemical, 1536-well; Coagulation factor XI (Homo sapiens), P03951; purified FXIa, Boc-Glu-Ala-Arg-AMC fluorogenic substrate; inhibition, % at 5 µM; 0.14% of 220,000 active;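 active means inhibition of at least 40%; inactive means inhibition below 40%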;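 further: fluorescence of freed AMC excited at 355 nm; 0% = enzyme without compound and 100% = no enzyme blank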
KLK5 inh = human KLK5 protease inhibitors, primary screen, biochemical, 1536-well; inhibition, % at 5 µM; recombinant hK5, fluorogenic AMC substrate cleavage; 0.59% of 210,000 active; AID 873, 2007;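 active means inhibition of 40% or more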;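 further: 0% = enzyme controls without compound and 100% = no-enzyme blanks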
Wee1 degr inh = Wee1 degradation inhibitors, primary screen, cell-based, HeLa, Wee1K328M-luciferase, luminescence; HeLa Luc-Wee1K328M stability; 100% = proteasome inhibitor MG132 effect; reporter increase, % at 5 µM; 1.2% of 220,000 active;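 active means activation above the mean of all tested compounds plus 3 SD, set per screening run, cut at about 8.8% in these data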;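 further: cells exposed to compound for 20 h before luminescence read; 0% = DMSO alone and 100% = MG132 at 30 µM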
Target sequence (P30291 whole entry K328M): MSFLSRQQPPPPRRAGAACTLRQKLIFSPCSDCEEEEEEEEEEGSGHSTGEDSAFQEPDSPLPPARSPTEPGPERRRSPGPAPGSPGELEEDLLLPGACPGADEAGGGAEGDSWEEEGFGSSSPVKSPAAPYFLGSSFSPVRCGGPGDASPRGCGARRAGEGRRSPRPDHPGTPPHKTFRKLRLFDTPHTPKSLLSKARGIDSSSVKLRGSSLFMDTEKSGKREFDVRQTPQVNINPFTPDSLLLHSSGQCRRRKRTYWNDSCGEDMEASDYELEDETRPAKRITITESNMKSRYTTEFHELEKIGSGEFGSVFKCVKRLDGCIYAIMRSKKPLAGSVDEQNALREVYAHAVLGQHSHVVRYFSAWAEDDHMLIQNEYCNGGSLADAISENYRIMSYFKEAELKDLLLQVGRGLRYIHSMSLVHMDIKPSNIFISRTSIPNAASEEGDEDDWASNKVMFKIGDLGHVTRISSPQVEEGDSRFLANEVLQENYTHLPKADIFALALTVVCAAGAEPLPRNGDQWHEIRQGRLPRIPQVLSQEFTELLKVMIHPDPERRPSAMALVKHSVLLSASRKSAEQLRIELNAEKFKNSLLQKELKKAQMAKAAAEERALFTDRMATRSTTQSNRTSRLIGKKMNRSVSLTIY
thrombin 1536 = human alpha-thrombin inhibitors, primary screen, counter-screen for coagulation protease inhibitor project, biochemical, 1536-well, fluorogenic AMC substrate | Boc-VPR-AMC fluorogenic substrate cleavage | Prothrombin (Homo sapiens), P00734 | inhibition, % at 5 µM | AID 1046, 2008 | 0.26% of 220,000 active;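 active means inhibition at or above 40%; inactive means inhibition below 40%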;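 further: 0% = enzyme with no compound and 100% = wells without enzyme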
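Material: human alpha-thrombin protein. Incubation: reaction at ambient temperature. Technique: fluorescence of released AMC, ex 355 nm, em 460 nm. Control set: no-compound enzyme wells and no-enzyme blanks. Also added: Boc-VPR-AMC substrate, 15 µM final. Buffer or medium: pH 7.5 Tris (50 mM) with NaCl 150 mM, Tween 20 0.05%.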
* marks the source's active call; other numbers are inactive results.

How did COC(=O)Cc1c(C)nc2nc(-c3ccc(Cl)cc3)[nH]n2c1=O do in these assays?
FXIIa inh 1536: 4; FXIa inh 1536: -7; KLK5 inh: -3; Wee1 degr inh: 0; thrombin 1536: -5

How did NS(=O)(=O)c1ccc(CCNC(=O)Cc2ccccc2[N+](=O)[O-])cc1 do in these assays?
FXIIa inh 1536: 59*; FXIa inh 1536: 59*; KLK5 inh: 21; Wee1 degr inh: 1; thrombin 1536: 52*

Results for O=C1CC(NNc2nc3ccccc3s2)C(=O)N1c1ccccc1 (stereo not given) ?
FXIIa inh 1536: -4; FXIa inh 1536: -1; KLK5 inh: 2; Wee1 degr inh: 0; thrombin 1536: 1

What do the screens show for `CC1CCN(c2c(NCC3CCC(C(=O)NCCCc4ccccc4)CC3)c(=O)c2=O)CC1` (stereo not given)?
FXIIa inh 1536: 12; FXIa inh 1536: 3; KLK5 inh: 5; Wee1 degr inh: -3; thrombin 1536: 4

What do the screens show for `COc1cc(NC(=O)SC2=NCCS2)cc(OC)c1`?
FXIIa inh 1536: 9; FXIa inh 1536: 1; KLK5 inh: 0; Wee1 degr inh: 1; thrombin 1536: 3

What do the screens show for `COc1ccc(/C=N/Nc2nncc3ccccc23)c(OC)c1`?
FXIIa inh 1536: 7; FXIa inh 1536: 0; KLK5 inh: -2; Wee1 degr inh: 8.9*; thrombin 1536: -2

What do the screens show for `CN(CC(=O)NC1CCCc2ccccc21)S(=O)(=O)c1cccs1` (stereo not given)?
FXIIa inh 1536: 7; FXIa inh 1536: -5; KLK5 inh: -8; Wee1 degr inh: 2; thrombin 1536: -2

How did COc1cc(CNCc2ccccn2)ccc1OCc1ccccc1Cl do in these assays?
FXIIa inh 1536: -6; FXIa inh 1536: -3; KLK5 inh: -28; Wee1 degr inh: -2; thrombin 1536: -7

Results for CCCCN1CC(O)=C(c2nc3ccccc3[nH]2)C1=N ?
FXIIa inh 1536: -1; FXIa inh 1536: -6; KLK5 inh: -16; Wee1 degr inh: -1; thrombin 1536: -4

Results for COc1ccc(C(=O)Cn2nc(CNc3ccc(Br)cc3)[n+]3c2CCCCC3)cc1 ?
FXIIa inh 1536: 0; FXIa inh 1536: -6; KLK5 inh: -8; Wee1 degr inh: 4; thrombin 1536: 2

Results for Cc1cc(NC(=O)c2ccccc2)sc1C ?
FXIIa inh 1536: 21; FXIa inh 1536: 30; KLK5 inh: 39; Wee1 degr inh: 6; thrombin 1536: 7

What do the screens show for `CCCCCCN1C=CC(=C/C=C(\C#N)C(=O)OCC)C=C1`?
FXIIa inh 1536: 16; FXIa inh 1536: 3; KLK5 inh: -4; Wee1 degr inh: -1; thrombin 1536: 7

Results for CCSc1nnc(NC(=O)CSc2nnc(C)c(=O)n2N)s1 ?
FXIIa inh 1536: 3; FXIa inh 1536: 0; KLK5 inh: 20; Wee1 degr inh: 1; thrombin 1536: -4

What do the screens show for `O=C(COC(=O)c1n[nH]c2ccccc12)Nc1cccc(S(=O)(=O)N2CCOCC2)c1`?
FXIIa inh 1536: 0; FXIa inh 1536: 11; KLK5 inh: -20; Wee1 degr inh: 3; thrombin 1536: 65*

How did COc1ccc(/C=C/C(=O)Oc2cccc(/C=N/NC(=O)c3cccc(F)c3)c2)cc1 do in these assays?
FXIIa inh 1536: 16; FXIa inh 1536: 6; KLK5 inh: -4; Wee1 degr inh: 14*; thrombin 1536: 3

Results for Cc1ccc(CNC(=O)c2cc3c(-c4ccc(Cl)cc4)nn(C)c3s2)o1 ?
FXIIa inh 1536: -1; FXIa inh 1536: -16; KLK5 inh: -1; Wee1 degr inh: 9.6*; thrombin 1536: -7

Results for CNC(=O)c1ccc(N(Cc2ccccc2)S(C)(=O)=O)cc1 ?
FXIIa inh 1536: 58*; FXIa inh 1536: 7; KLK5 inh: 72*; Wee1 degr inh: 1; thrombin 1536: 12

How did O=C(Nc1ccccc1O)/C(=C\c1ccccc1)NC(=O)c1ccccc1 do in these assays?
FXIIa inh 1536: 12; FXIa inh 1536: 5; KLK5 inh: 5; Wee1 degr inh: 0

Results for COc1ccc(N2C(=O)C(=O)/C(=C(/O)c3ccc(C)cc3)C2c2cccnc2)cc1 (stereo not given) ?
FXIIa inh 1536: 13; FXIa inh 1536: 9; KLK5 inh: -9; Wee1 degr inh: 10*; thrombin 1536: -1

How did Clc1ccccc1Cn1nnc2c(NCCN3CCOCC3)ncnc21 do in these assays?
FXIIa inh 1536: 11; FXIa inh 1536: 47*; KLK5 inh: 23; Wee1 degr inh: 3; thrombin 1536: 26

How did Cc1ccc(-n2c(=O)c3ccccc3n(CC(=O)C(C)(C)C)c2=O)cc1 do in these assays?
FXIIa inh 1536: 26; FXIa inh 1536: 28; KLK5 inh: 46*; Wee1 degr inh: 2; thrombin 1536: 9

What do the screens show for `Cc1nc(NC(=O)/C=C/c2ccco2)sc1C`?
FXIIa inh 1536: 13; FXIa inh 1536: 5; KLK5 inh: -9; Wee1 degr inh: 8.9*; thrombin 1536: -4

How did CN(C)CC(CCC(CN(C)C)C(=O)c1ccccc1)C(=O)c1ccccc1 (stereo not given) do in these assays?
FXIIa inh 1536: 16; FXIa inh 1536: 0; KLK5 inh: 4; Wee1 degr inh: 11*; thrombin 1536: 4

Results for CCn1cc(C(=O)NCCc2ccccc2)c(=O)c2cc(S(=O)(=O)N3CCCC3)ccc21 ?
FXIIa inh 1536: 4; FXIa inh 1536: -2; KLK5 inh: -4; Wee1 degr inh: 9.4*; thrombin 1536: 31

What do the screens show for `CCN1CCN(c2oc(COc3ccc(Cl)cc3)nc2C#N)CC1`?
FXIIa inh 1536: 17; FXIa inh 1536: 10; KLK5 inh: 10; Wee1 degr inh: 9.1*; thrombin 1536: 16

What do the screens show for `O=c1[nH]nc(SCc2cc(Cl)ccc2Cl)c(=O)[nH]1`?
FXIIa inh 1536: 12; FXIa inh 1536: 5; KLK5 inh: 2; Wee1 degr inh: -1; thrombin 1536: 6

What do the screens show for `CCOC(=O)c1ccccc1Oc1c(F)c(F)nc(NCCO)c1F`?
FXIIa inh 1536: 19; FXIa inh 1536: 5; KLK5 inh: 42*; Wee1 degr inh: 2; thrombin 1536: 42*

What do the screens show for `CCC(c1nnnn1Cc1cccs1)N1CCN(C2CCCC2)CC1` (stereo not given)?
FXIIa inh 1536: 12; FXIa inh 1536: 9; KLK5 inh: 47*; Wee1 degr inh: 4; thrombin 1536: 0

What do the screens show for `C=CCNC(=S)N/N=C/c1ccc(C)c([N+](=O)[O-])c1`?
FXIIa inh 1536: 106*; FXIa inh 1536: 41*; KLK5 inh: 62*; Wee1 degr inh: -1; thrombin 1536: 24

Results for Cn1c(CCN2CCOCC2)nc2cc(NC(=O)COc3ccccc3)ccc21 ?
FXIIa inh 1536: 6; FXIa inh 1536: 2; KLK5 inh: -28; Wee1 degr inh: 9.1*; thrombin 1536: -6
